Sampled rows, rich in hits. Any-hit rate of the full collection: about 2.5%.
DENV2 CPE rescue = inhibitors of DENV2 cytopathic effect | 350,000 tested, 1.7% active | CPE inhibition, % at 9.99 µM | DENV2-infected cells, cytopathic effect rescue, plate reader; in the data active = CPE inhibition above about 20%, passing the limit was not always enough; tested in BHK-21 cells
E-selectin induc = induces E-selectin expression in human endothelial cells; P16581; 260,000 tested, 0.37% active; activation, % at 7.58 µM; AID 686992; HUVEC E-selectin immunofluorescence imaging; normalized: neutral wells 0, TNF-alpha wells 100;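 active = mean E-selectin-positive cell signal at least 10% of the positive control, reached in at least 60% of replicates, without over 20% cell loss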
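Read-out basis: % PE-positive cells; Test system: HUVEC primary endothelial cells; Technique: immunofluorescence imaging; Dosing: single-point compound dose.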
PglD inh = blocks C. jejuni PglD acetyltransferase activity; 360,000 tested, 0.098% active; inhibition, % at 12.5 µM; AID 602405; purified PglD enzyme, DTNB colorimetric CoA detection; in the data active = inhibition above about 16%, passing the limit was not always enough
SIRT5 inh = sirtuin-5 (human) deacylase inhibition. Q9NXA8. Purified SirT5, succinyl-peptide AMC, trypsin-coupled fluorescence. inhibition, % at 15 µM. 330,000 tested, 1.1% active; in the data active = inhibition above about 15%
ERAP1 inh = blocks human ERAP1 aminopeptidase activity. inhibition, % at 10.7 µM. Q9NZ08. 340,000 tested, 0.15% active. recombinant ERAP1, Leu-AMC fluorescence, 60 min;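 active = mean replicate inhibition of at least 30%, or all replicates individually reaching that 30% level; inactive = mean below 30% and not every replicate reaching it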
Target sequence (Q9NZ08 whole entry, looked up): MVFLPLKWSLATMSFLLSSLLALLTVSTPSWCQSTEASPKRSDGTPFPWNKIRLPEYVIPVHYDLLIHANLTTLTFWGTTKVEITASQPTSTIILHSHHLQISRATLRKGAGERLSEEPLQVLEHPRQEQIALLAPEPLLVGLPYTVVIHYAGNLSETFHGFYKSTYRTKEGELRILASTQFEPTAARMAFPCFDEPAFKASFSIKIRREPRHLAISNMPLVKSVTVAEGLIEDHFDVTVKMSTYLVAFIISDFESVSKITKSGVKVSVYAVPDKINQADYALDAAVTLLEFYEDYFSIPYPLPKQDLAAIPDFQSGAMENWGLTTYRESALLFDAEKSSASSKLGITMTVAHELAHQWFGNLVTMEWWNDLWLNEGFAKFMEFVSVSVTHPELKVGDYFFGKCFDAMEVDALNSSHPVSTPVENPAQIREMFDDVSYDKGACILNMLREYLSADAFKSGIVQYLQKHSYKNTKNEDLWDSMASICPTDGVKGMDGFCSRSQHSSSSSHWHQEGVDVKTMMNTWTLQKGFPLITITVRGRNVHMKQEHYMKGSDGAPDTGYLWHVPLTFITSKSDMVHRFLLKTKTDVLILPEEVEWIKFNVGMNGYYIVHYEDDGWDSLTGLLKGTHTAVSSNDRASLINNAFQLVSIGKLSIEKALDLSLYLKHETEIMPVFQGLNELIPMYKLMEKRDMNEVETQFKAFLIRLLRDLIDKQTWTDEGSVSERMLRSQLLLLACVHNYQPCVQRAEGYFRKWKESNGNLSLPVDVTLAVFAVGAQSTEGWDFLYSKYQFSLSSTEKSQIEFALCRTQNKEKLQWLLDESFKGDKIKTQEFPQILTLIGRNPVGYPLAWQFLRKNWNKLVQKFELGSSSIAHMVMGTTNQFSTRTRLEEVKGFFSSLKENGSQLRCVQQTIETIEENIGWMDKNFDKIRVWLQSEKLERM
Numbers stand for hits; - = inactive; ? = inconclusive; . = no result given; ! = a repeat was not active.

SMILES	DENV2 CPE rescue	E-selectin induc	PglD inh	SIRT5 inh	ERAP1 inh
COc1ccccc1-c1ccc2c(c1)O[C@@H](CN(C)S(=O)(=O)c1ccc(F)cc1)[C@@H](C)CN([C@@H](C)CO)S2(=O)=O	-	-	-	23	-
O=C([C@H]1[C@H](CO)[C@H]2Cn3c(ccc(-c4cncnc4)c3=O)[C@H]2N1C(=O)C1CCC1)N1CCCCC1	-	-	.	-	-
C[C@@H]1CCCCO[C@@H](CN(C)S(=O)(=O)c2ccc(F)cc2)[C@H](C)CN([C@@H](C)CO)C(=O)c2cc(NC(=O)CCCN(C)C)ccc2O1	21	-	-	-	-
COc1ccc(CCC(=O)Nc2cc(S(=O)(=O)N3CCOCC3)ccc2OC(C)C)cc1	70	-	-	-	-
C[C@@H]1CN([C@H](C)CO)C(=O)c2cc(NC(=O)CCCN(C)C)ccc2O[C@@H](C)CCCCO[C@H]1CN(C)S(=O)(=O)c1ccc(F)cc1	-	-	-	-	-
COc1ccc(-c2cc(=O)oc3cc(OC(=O)C4CCCCC4)ccc23)cc1	-	-	.	-	-
C[C@@H]1CCCCO[C@H](CN(C)S(=O)(=O)c2ccccc2)[C@H](C)CN([C@@H](C)CO)C(=O)c2cc(NS(=O)(=O)c3ccc(F)cc3)ccc2O1	-	-	-	-	-
COCC#Cc1ccc([C@@H]2[C@@H](CO)N3CCCCN(S(=O)(=O)c4cccc(OC)c4)C[C@H]23)cc1	.	-	-	.	.
O=C(c1[nH]c(C(F)(F)F)nc1-c1ccccc1)N1CCC2(CC1)C(=O)NCN2c1ccccc1	-	-	-	-	-
C[C@@H]1CN([C@H](C)CO)C(=O)Cc2cc(NC(=O)Cc3cn(C)c4ccccc34)ccc2O[C@@H]1CN(C)Cc1ccccc1	-	-	-	-	-
C[C@H](CO)N1C[C@H](C)[C@@H](CN(C)S(=O)(=O)c2ccccc2)OCCCC[C@H](C)Oc2ccc(NC(=O)CCCN(C)C)cc2C1=O	-	-	-	-	-
O=C(Nc1ccncc1)c1ccc2c(c1)S(=O)(=O)c1ccccc1C2=O	53.0	-	-	.	.
C[C@H]1CCCCO[C@@H](CN(C)C(=O)Nc2ccc3c(c2)OCO3)[C@@H](C)CN([C@@H](C)CO)C(=O)c2cc(NC(=O)NC3CCCCC3)ccc2O1	48	-	-	.	.
C[C@@H]1CN([C@@H](C)CO)C(=O)c2cc(NS(=O)(=O)c3ccc(Cl)cc3)ccc2O[C@@H](C)CCCCO[C@H]1CN(C)CC1CC1	84	-	-	-	-
Nc1ccc(N)c(C(=O)O)c1	.	.	-	.	.
O=C(c1ccccc1F)N1C[C@H]2[C@@H](c3ccccc31)[C@H](CO)N2C(=O)c1ccncc1	22	-	-	-	-
C[C@@H]1CCCCO[C@@H](CN(C)Cc2ccc(C(F)(F)F)cc2)[C@H](C)CN([C@H](C)CO)C(=O)c2cc(NS(=O)(=O)c3ccccc3)ccc2O1	-	-	-	18	-
Cc1cc2c(cc1S(=O)(=O)N1CCN(c3cccc(C(F)(F)F)c3)CC1)OCC(=O)N2	32	-	-	-	-
COc1ccc2c3c(n(C)c2c1)[C@H](CO)N(C(=O)c1cccc(F)c1)CC31CN(C(=O)c2cccc(F)c2)C1	46	-	.	-	-
C[C@@H]1CN([C@H](C)CO)S(=O)(=O)c2ccc(C#Cc3ccccc3F)cc2O[C@H]1CN(C)C(=O)c1ccc2c(c1)OCO2	-	-	-	36!	-
CC(C)CC#Cc1ccc2c(c1)O[C@H](CN(C)C(=O)c1ccccc1)[C@H](C)CN([C@H](C)CO)S2(=O)=O	-	-	-	15.2	-
C[C@H](CO)N1C[C@H](C)[C@@H](CN(C)S(C)(=O)=O)Oc2ccc(NC(=O)Nc3ccccc3)cc2C1=O	88.5!	-	-	-	-
O=C(N[C@H](Cc1ccccc1)C(=O)NC1CCCCC1)[C@H]1O[C@@H](n2ccc(=O)[nH]c2=O)[C@H](O)[C@@H]1O	28	-	.	-	-
COc1ccc(CN(CCCN2CCOCC2)C(=O)Nc2ccccc2)cc1OC	.	.	-	.	.
Cc1ccc(S(=O)(=O)Nc2ccc3c(c2)CC(=O)N([C@@H](C)CO)C[C@H](C)[C@H](CN(C)S(=O)(=O)c2c(C)noc2C)O3)cc1	-	-	-	-	-
SMILES	DENV2 CPE rescue	E-selectin induc	PglD inh	SIRT5 inh	ERAP1 inh
Cc1ccc(S(=O)(=O)N(C)C[C@@H]2Oc3ccc(NC(=O)c4ccncc4)cc3C(=O)N([C@H](C)CO)C[C@@H]2C)cc1	-	-	-	-	-
O=C(Nc1ccccc1N1CCOCC1)c1cccc(S(=O)(=O)Nc2ccccc2F)c1	-	.	-	-	-
O=C(Nc1cccc(C(F)(F)F)c1)c1cc[n+]([O-])cc1	-	27	.	-	-
Cc1ccc(-n2c(SCC(=O)NCc3ccco3)nnc2-c2cccnc2)cc1	.	.	-	.	.
c1ccc(CCNCCCOc2cccc3ccccc23)cc1	35.2	.	-	-	-
Cc1ccc(CS(=O)(=O)c2cn(CC(=O)Nc3ccon3)c3ccccc23)cc1	-	-	.	-	-
CCOC(=O)C1(CCCc2ccccc2)CCN(C2CCN(C(C)=O)CC2)CC1	-	-	-	18	.
COc1ccc2oc(C(=O)OCC(=O)NC3CCCCC3)c(C)c2c1	?	.	-	-	-
O=C(O)c1ccc(O)cc1O	67	.	-	.	-
COCC(=O)N1C[C@@H]2[C@H](c3ccccc31)[C@@H](CO)N2C(=O)Nc1ccccc1Cl	-	-	-	-	-
C[C@H]1CN([C@@H](C)CO)C(=O)c2cccc(NC(=O)c3nc4ccccc4s3)c2O[C@H]1CN(C)C(=O)Nc1cccc2ccccc12	-	-	-	-	-
CC(C)(C)n1nnnc1C(c1cc2ccccc2o1)N1CCCC1 (stereo not drawn)	-	-	.	-	-
O=C(COC(=O)c1n[nH]c(=O)c2ccccc12)Nc1ccccc1	-	-	.	19	-
COc1ccccc1CNc1ncccc1[N+](=O)[O-]	-	-	-	15.8	-
COc1ccccc1CN1[C@H](CO)[C@H]2c3ccccc3N(C(=O)c3ccncc3)C[C@H]21	95	-	-	-	-
CCOC(=O)c1sc(/N=C/N(C)C)nc1C	40	.	-	.	-
O=C(NCc1ccccn1)C(=O)NCC1OCCN1S(=O)(=O)c1ccc(Br)cc1 (stereo not drawn)	63.7	-	-	-	-
O=C(O)CCN1CCOCC1	.	.	-	.	.
Cc1nnsc1C(=O)NC1CCCc2c1cnn2-c1ccc(F)cc1F (stereo not drawn)	-	.	-	-	-
COc1ccc(CCNC(=O)C(=O)NCC2OCCN2S(=O)(=O)c2ccc(C)cc2)cc1 (stereo not drawn)	-	-	-	-	-
C[C@@H]1CN([C@@H](C)CO)C(=O)c2cccc(NC(=O)c3ccc(-c4nccs4)cc3)c2O[C@@H]1CN(C)Cc1ccccc1	-	-	-	15	-
CCOc1ccc(C(=O)N2CCN(S(=O)(=O)c3cccs3)CC2)c(OCC)c1	-	32.7	-	-	-
CCc1ccc(C(=O)NC(CC(C)C)C(=O)O)cc1 (stereo not drawn)	.	.	-	.	.
COc1cccc(C(=O)NCc2ccc3c(c2)OCO3)c1	-	-	-	-	-
C[C@@H]1CCCCO[C@H](CN(C)Cc2ccc(C(=O)O)cc2)[C@H](C)CN([C@H](C)CO)C(=O)c2cc(NC(=O)c3ccncc3)ccc2O1	42	-	-	-	-
C[C@@H]1CCCCO[C@H](CN(C)C(=O)c2ccccc2)[C@H](C)CN([C@@H](C)CO)C(=O)c2cc(NC(=O)CCCN(C)C)ccc2O1	.	-	.	.	.

Screening data from PubChem BioAssay.
